The values that follow come from ChEMBL document CHEMBL4138185, “Investigation of the Physical and Bioactive Properties of Bromo- and Iodo-Containing Sponge-Derived Compounds Possessing an Oxyphenylethanamine Core” (J Nat Prod, 2017).

The test system of series [1] is Yersinia pseudotuberculosis. Kind of series: Toxicity against wild-type Yersinia pseudotuberculosis at 60 uM measured after 15 hrs by MTT assay. The series is classed as organism-based. To be noted: in vivo. The method in brief: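 Wild-type Y. pseudotuberculosis grown at room temperature in 2×YT with test agent at 60 μM, kanamycin at 50 μg/mL, or DMSO. MTT added after 15 h; absorbance at 570 nm used as the metabolic activity read-out.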

The test system of series [2] is Yersinia pseudotuberculosis. Kind of series: Growth inhibition of wild-type Yersinia pseudotuberculosis at 60 uM measured at 1 hr interval for 15 hrs. The format is organism-based. The conditions noted are these: in vivo. The method in brief:
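Wild-type Y. pseudotuberculosis grown at room temperature in 2×YT with test agent at 60 μM, kanamycin at 50 μg/mL, or DMSO. Absorbance at 600 nm read every hour over 15 h as the growth measure.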

Series [3] relates to Pseudomonas aeruginosa PA103. Kind of series: Inhibition of Pseudomonas aeruginosa PA103 T3SS-mediated ExoU secretion at 60 uM after 3 hrs under low calcium medium by SDS-PAGE analysis relative to control.
Series [4] has as its system Yersinia pseudotuberculosis. Kind of series: Inhibition of wild-type Yersinia pseudotuberculosis T3SS-mediated YopE secretion at 30 uM after 2 hrs under low calcium medium by SDS-PAGE analysis relative to control.
The subject of series [5] is Yersinia pseudotuberculosis. In words: Inhibition of wild-type Yersinia pseudotuberculosis T3SS-mediated YopE secretion at 120 uM after 2 hrs under low calcium medium by SDS-PAGE analysis relative to control.
For series [6], the system named is Yersinia pseudotuberculosis. Kind of series: Inhibition of wild-type Yersinia pseudotuberculosis T3SS-mediated YopE secretion at 60 uM after 2 hrs under low calcium medium by SDS-PAGE analysis relative to control.
The subject of series [7] is Yersinia pseudotuberculosis. In words: Inhibition of wild-type Yersinia pseudotuberculosis T3SS-mediated YopE secretion at 71 uM after 2 hrs under low calcium medium by SDS-PAGE analysis relative to control.

Active and inactive are the calls of the source. The rule behind the calls is not given here.

The inhibition is the drop in the measured response relative to a control, in per cent. For `COc1c(Br)cc(CC(O)C(=O)NCCc2ccc(O)c(Br)c2)cc1Br` (centres undefined), the Activity result in series [1] is “Non-Toxic”. Moreover, in series [2], the “growth inhibition (GI)” value is on record as “Non-Toxic”. In addition, the inhibition entry in series [3] was “inactive”. The inhibition in series [4] is more than 50%.

Take `CCC(=O)N(C)CCc1ccc(OCCCNC(=O)Cc2ccc(O)cc2)c(I)c1`: the inhibition in series [5] was more than 50%. In addition, in series [1], the Activity result is “Non-Toxic”. Moreover, in series [2], the “growth inhibition (GI)” value is “Non-Toxic”. Moreover, the inhibition entry in series [3] was “inactive”.

As for `COc1c(Br)cc(CC(O)C(=O)NCCc2ccc(O)c(I)c2)cc1Br` (centres undefined), in series [1], the Activity entry was “Non-Toxic”. Moreover, the “growth inhibition (GI)” value in series [2] was “Non-Toxic”. The inhibition in series [6] is more than 50%. Also, the inhibition result in series [3] is “inactive”.

With `CCC(=O)N(C)CCc1ccc(OCCCN(C)C(=O)Cc2ccc(O)cc2)c(Br)c1`, the Activity entry in series [1] is “Non-Toxic”. Besides, the “growth inhibition (GI)” value in series [2] is reported as “Non-Toxic”. In addition, the inhibition entry in series [3] is “inactive”. Also, the inhibition in series [4] was more than 50%.

Turning to `CCC(=O)N(C)CCc1cc(Br)c(OCCCNC(=O)Cc2ccc(O)cc2)c(Br)c1`, the inhibition in series [5] is more than 50%. Moreover, in series [1], the Activity entry is listed as “Non-Toxic”. Further, in series [2], the “growth inhibition (GI)” value is given as “Non-Toxic”. In addition, in series [3], the inhibition entry is “inactive”.

For `CCC(=O)N(C)CCc1ccc(OCCCNC(=O)Cc2ccc(O)cc2)c(Br)c1`, the Activity result in series [1] is listed as “Non-Toxic”. Besides, the “growth inhibition (GI)” value in series [2] was “Non-Toxic”. Besides, the inhibition in series [6] is more than 50%. The inhibition result in series [3] is “inactive”.

On to `CCC(=O)N(C)CCc1cc(Br)c(OCCCNC(=O)Cc2ccc(O)cc2)c(I)c1`, for which the Activity result in series [1] is reported as “Non-Toxic”. Further, the “growth inhibition (GI)” value in series [2] is “Non-Toxic”. Besides, the inhibition entry in series [3] was “inactive”. The inhibition in series [4] is more than 50%.

As for `C/C=C(\C)[C@H](O)[C@H](C)/C=C(C)/C=C/C/C(C)=C/Cc1nc(OC)c(OC)c(O)c1C`, the inhibition in series [7] was more than 50%.
